Some results are limits rather than exact numbers.

For one assay, the target named is Serine/threonine-protein kinase mTOR (Homo sapiens, UniProt P42345). In words: Inhibition of recombinant human GST tagged mTOR (1360 to 2549 residues) expressed in baculovirus expression system measured by LanthaScreen assay. The method, boiled down: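 mTOR inhibition measured by LanthaScreen assay; IC50 values average two independent experiments.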
`COc1ncc2cc1NS(=O)(=O)c1cccc(c1)C(=O)NCCn1cc(cn1)-c1cnc3ccc-2cn13`: the IC50 came out at 5790 nM.
As to `COc1ncc2cc1NS(=O)(=O)c1cccc(c1)C(=O)NCC1CCN(CC1)c1ccnc3ccc-2cc13`, the IC50 was found to be 4.1 nM.
Consider `COc1ncc2cc1NS(=O)(=O)c1cccc(c1)C(=O)NCCn1cc(cn1)-c1ccnc3ccc-2cc13`, for which the IC50 was determined as 249 nM.

The target of the next assay is Voltage-gated inwardly rectifying potassium channel KCNH2 (Homo sapiens, UniProt Q12809). Nature of the assay: Inhibition of human ERG by fluorescence polarization assay. The method, boiled down: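 Predictor h-ERG membrane preparations (sonicated) incubated with test compound dilutions and fluorescent tracer (working 4X tracer at 4 nM) at room temperature for ≥1 h. Read-out by fluorescence polarization, ex 530/25, em 590/35.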
Sequence of Voltage-gated inwardly rectifying potassium channel KCNH2 (Q12809 whole entry): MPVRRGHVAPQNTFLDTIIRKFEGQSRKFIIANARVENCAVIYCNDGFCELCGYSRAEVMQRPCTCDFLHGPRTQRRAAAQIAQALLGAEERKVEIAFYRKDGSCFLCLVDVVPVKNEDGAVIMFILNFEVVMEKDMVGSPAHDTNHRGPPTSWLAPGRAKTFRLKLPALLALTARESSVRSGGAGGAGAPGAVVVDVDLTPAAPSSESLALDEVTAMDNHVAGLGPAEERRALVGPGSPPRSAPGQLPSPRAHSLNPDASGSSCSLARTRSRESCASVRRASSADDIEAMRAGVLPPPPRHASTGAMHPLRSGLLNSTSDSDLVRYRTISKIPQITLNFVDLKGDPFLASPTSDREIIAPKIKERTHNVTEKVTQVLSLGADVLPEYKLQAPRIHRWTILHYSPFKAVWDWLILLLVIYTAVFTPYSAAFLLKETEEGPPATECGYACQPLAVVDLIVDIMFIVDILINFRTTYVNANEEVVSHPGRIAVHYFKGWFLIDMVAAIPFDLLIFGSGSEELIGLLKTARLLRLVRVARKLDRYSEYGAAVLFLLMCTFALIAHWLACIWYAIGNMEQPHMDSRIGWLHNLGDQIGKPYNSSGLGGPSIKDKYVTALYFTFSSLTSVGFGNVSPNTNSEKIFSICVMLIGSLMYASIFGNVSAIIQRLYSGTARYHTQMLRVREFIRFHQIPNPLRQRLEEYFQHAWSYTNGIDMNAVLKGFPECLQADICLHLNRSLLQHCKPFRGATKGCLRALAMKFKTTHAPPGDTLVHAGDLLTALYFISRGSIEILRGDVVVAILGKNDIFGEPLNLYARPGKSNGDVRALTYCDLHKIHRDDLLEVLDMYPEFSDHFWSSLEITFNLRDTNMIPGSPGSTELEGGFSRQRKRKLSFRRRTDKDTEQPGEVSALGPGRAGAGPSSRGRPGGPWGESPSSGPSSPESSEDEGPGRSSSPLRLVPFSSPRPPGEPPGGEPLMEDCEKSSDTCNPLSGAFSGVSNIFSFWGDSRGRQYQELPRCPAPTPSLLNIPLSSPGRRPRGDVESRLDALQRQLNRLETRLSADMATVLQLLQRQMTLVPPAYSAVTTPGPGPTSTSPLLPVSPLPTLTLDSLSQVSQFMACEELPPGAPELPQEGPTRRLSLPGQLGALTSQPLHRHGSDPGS
In turn, `COc1ncc2cc1NS(=O)(=O)c1cccc(c1)C(=O)NCCn1cc(cn1)-c1cnc3ccc-2cn13` returned an IC50 of more than 30000 nM.

The values are drawn from ChEMBL document CHEMBL4819017 (Eur J Med Chem, 2021).
